We go through 14 compounds from ChEMBL document CHEMBL1156277, “Discovery of N-methyl-4-(4-methoxyanilino)quinazolines as potent apoptosis inducers. Structure-activity relationship of the quinazoline ring” (Bioorg Med Chem Lett, 2010).

Each structure is given as a SMILES string. pEC50, pIC50: −log10 of the molar value. Some results are limits rather than exact numbers.

One data set has as its system NCI-H1299. Put plainly: Induction of apoptosis in human H1299 cells assessed as caspase activation. Format: functional, cell-based. In a few lines: (§1)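 Cell- and caspase-based HTS assay in human breast cancer T47D and human non-small cell lung cancer H1299 cells. Caspase-3 activation was read with fluorescent caspase-3 substrates and reported as EC50. Data are the mean of three or more experiments ± SEM.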

Data set [1] has as its system T47D. Description: Induction of apoptosis in human T47D cells assessed as caspase activation. The data set is classed as functional, cell-based. Summed up:
as §1

For data set [2], the system named is T47D. Put plainly: Selectivity ratio EC50 for human H1299 cells over EC50 for human T47D cells. Format: functional.
Data set [3] is described as follows: Inhibition of tubulin polymerization.
Data set [4] can be described thus: Ratio of AUC in brain to plasma in mouse at 2.5 mg/kg, iv. The data set is classed as ADME, organism-based. More on the design: dose 2.5 mg/kg, route intravenous. To be noted: brain and plasma, read-out: Ratio AUC. Summed up:
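Mice got a single intravenous dose. Compound levels in plasma from blood samples and in homogenized whole brain were determined by LC–MS/MS. Brain/plasma ratio was calculated from the areas under the concentration–time curves.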

What is called pEC50 is −log10 of the EC50, conventionally taken in molar units. Turning to `COc1ccc(N(C)c2nc(C)nc3ccc(NC(C)=O)cc23)cc1`, the pEC50 was 5.85 in the data set on NCI-H1299 and 6.02 in the data set on T47D [1]. Further, the Selectivity ratio in the data set on T47D [2] amounted to 1.5.
The term pIC50 denotes the negative decadic logarithm of the IC50, by convention in mol/L. On to `COc1ccc(N(C)c2nc(C)nc3cc(N)ccc23)cc1`, for which the negative-log EC50 (pEC50) was 6.24 in the data set with NCI-H1299 and 6.11 in the data set on T47D [1]. In addition, the negative-log IC50 (pIC50) in data set [3] is 5.70. Besides, the Selectivity ratio in the data set on T47D [2] was 0.73.
As to `COc1ccc(N(C)c2nc(C)nc3cc(N=[N+]=[N-])ccc23)cc1`, the negative logarithm of the EC50 (pEC50) was 6.89 with NCI-H1299 and 6.96 with T47D [1]. Besides, the Selectivity ratio in the data set with T47D [2] came out at 1.2.
Regarding `COc1ccc(N(C)c2nc(C)nc3ncccc23)cc1`, the pEC50 in the data set on NCI-H1299 is 7.68; with T47D [1] it was 7.82. The Kp in data set [4] stood at 1.8. In the data set with T47D [2], the Selectivity ratio worked out at 1.4.
Take `COc1ccc(N(C)c2nc(C)nc3ccc([N+](=O)[O-])cc23)cc1`: the values for the negative logarithm of the EC50 (pEC50) in the data set on NCI-H1299 and with T47D [1] were 6.89 and 6.40, respectively. Moreover, the Selectivity ratio in the data set with T47D [2] is 0.33.
In the same order, the values of `COc1ccc(N(C)c2nc(C)nc3cc([N+](=O)[O-])ccc23)cc1` are under 5.00, under 5.00 and 2.
Consider `COc1ccc(N(C)c2nccc3ccccc23)cc1`, for which the negative logarithm of the EC50 (pEC50) is 6.02 in the data set with NCI-H1299 and 6.22 in the data set on T47D [1]. Further, the pIC50 in data set [3] was 6.40. Further, the Selectivity ratio in the data set with T47D [2] is 2.
Take `COc1ccc(N(C)c2ccnc3ccccc23)cc1`: the pEC50 in the data set with NCI-H1299 is 7.59; with T47D [1] it was 7.68. Besides, in data set [4], the Kp stood at 9.2. Moreover, the Selectivity ratio in the data set on T47D [2] amounted to 2.
In the case of `COc1ccc(N(C)c2nnnc3ccccc23)cc1`, the pEC50 in the data set with NCI-H1299 was 7.35; in the data set with T47D [1] it was 7.77. For the same compound, the Selectivity ratio with T47D [2] was determined as 2.
With `COc1ccc(N(C)c2nc(C)nc3nccnc23)cc1`, the pEC50 in the data set with NCI-H1299 was 7.44; in the data set with T47D [1] it was 7.54. Further, in data set [4], the Kp was 2.1. Moreover, the Selectivity ratio in the data set on T47D [2] turned out to be 1.2.
With `COc1ccc(N(C)c2nc(C)nc3cccc(OC)c23)cc1`, the pEC50 in the data set on NCI-H1299 was 8.10; in the data set with T47D [1], 8.40. Also, the negative logarithm of the IC50 (pIC50) in data set [3] is 6.40. Moreover, the Selectivity ratio in the data set with T47D [2] was determined as 2.
As for `COc1ccc(N(C)c2nc(C)nc3ccc(N)cc23)cc1`, the pEC50 was 7.85 in the data set on NCI-H1299 and 8.10 in the data set with T47D [1]. In addition, the Kp in data set [4] came out at 3.6. In addition, the Selectivity ratio in the data set with T47D [2] was 2.
Regarding `COc1ccc(N(C)c2nc(C)nc3ccc(N(C)C)cc23)cc1`, the negative-log EC50 (pEC50) was 5.85 in the data set on NCI-H1299 and 6.35 in the data set on T47D [1]. In the data set with T47D [2], the Selectivity ratio turned out to be 3.1.
Regarding `COc1ccc(N(C)c2nc(C)nc3ccccc23)cc1` [VERUBULIN], in the data set with NCI-H1299, the pEC50 was 8.15. In data set [3], this compound showed a negative-log IC50 (pIC50) of 5.70.
